The subject of assay [1] is Canis familiaris. The experiment in a line: Antisecretory activity was evaluated in adult mongrel dog after po administration at 8 mg/kg of dose, expressed as reduction of gastric output. It counts as functional, Canis lupus familiaris, Stomach. The procedure, abridged: (§1)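 Conscious mongrel dogs with surgical Heidenhain pouches. Histamine was infused iv at 0.4 (μg/kg)/min, giving 50–60% of maximal acid output. The test agent was given iv or orally by gavage 1 h into the infusion. Acid output (volume × titrated acid) was collected in 30-min fractions and summed over 3 h, then compared with control runs in the same dog. Usually a single dog per compound.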

The subject of assay [2] is Rattus norvegicus. The experiment in a line: Antisecretory activity was evaluated in pylorus ligated rat after ip administration at 40 mg/kg of dose, expressed as reduction of gastric output. The settings on record: route intraperitoneal.
Assay [3] relates to Canis familiaris. The assay can be described thus: Antisecretory activity was evaluated in adult mongrel dog after iv administration at 5 mg/kg of dose, expressed as reduction of gastric output. Type of assay: functional, Canis lupus familiaris, Stomach. The essentials: as §1
Assay [4] relates to Canis familiaris. The experiment in a line: Compound was measured for percentage reduction in dimaprit stimulated canine gastric acid secretion after iv administration at 5 mg/kg dosage. Type of assay: functional, Canis lupus familiaris, Stomach. The procedure, abridged: (§2)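 Heidenhain pouch dogs. Acid output was summed over 3 h after dosing and expressed as percent reduction relative to control studies in the same animal; n per entry as reported.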

Assay [5] relates to Canis familiaris. The assay can be described thus: Compound was measured for percentage reduction in food stimulated canine gastric acid secretion after iv administration at 5 mg/kg dosage. Type of assay: functional, Canis lupus familiaris, Stomach. The essentials: (§3)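 Heidenhain pouch dogs given the test agent (iv or oral) together with a meal of 250 g ground cooked beef hearts. Acid output was collected and expressed as percent reduction relative to control studies in the same animal; n per entry as reported.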

Assay [6] concerns Rattus norvegicus. The assay can be described thus: Compound was measured for percentage inhibition of aspirin-induced ulcers at 3 mg/kg after po administration. It counts as functional. The essentials:
(§4)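 Rats fasted 24 h received the test agent orally in 0.4% methylcellulose-saline, then 1 h later 100 mg/kg aspirin orally. Stomachs were removed 4 h after aspirin and opened along the greater curvature, and ulcers were counted under a 2× magnifier. Inhibition was based on mean lesion number vs controls. Eight rats per compound; Student's t test.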

In assay [7] the test system is Canis familiaris. The experiment in a line: Compound was measured for percentage reduction in insulin hypoglycemia stimulated canine gastric acid secretion after iv administration at 5 mg/kg dosage. Type of assay: functional, Canis lupus familiaris, Stomach. The procedure, abridged:
(§5)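 Dogs with simple gastric fistulas. The test agent (iv or oral) was given at the time of regular insulin injection. Gastric collections were made for 3 h, and percent reduction of acid output was calculated against control studies in the same animals; n per entry as reported.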

The test system of assay [8] is Canis familiaris. The experiment in a line: Compound was measured for percentage reduction in food stimulated canine gastric acid secretion after po administration at 8 mg/kg dosage. It counts as functional, Canis lupus familiaris, Stomach. The procedure, abridged: as §3
The subject of assay [9] is Canis familiaris. The assay can be described thus: Compound was measured for percentage reduction in insulin hypoglycemia stimulated canine gastric acid secretion after po administration at 8 mg/kg dosage. It counts as functional, Canis lupus familiaris, Stomach. The essentials:
as §5

For assay [10], the system named is Rattus norvegicus. The assay can be described thus: Compound was measured for percentage inhibition of aspirin-induced ulcers at 10 mg/kg after po administration. It counts as functional. The essentials: as §4
The test system of assay [11] is Rattus norvegicus. The experiment in a line: Compound was measured for percentage inhibition of aspirin-induced ulcers at 30 mg/kg after po administration. Type of assay: functional. The procedure, abridged: as §4
Assay [12] deals with Canis familiaris. The assay can be described thus: Compound was measured for percentage reduction in food stimulated canine gastric acid secretion after iv administration at 5 mg/kg dosag. Type of assay: functional, Canis lupus familiaris, Stomach. The essentials:
as §3

The test system of assay [13] is Canis familiaris. The assay can be described thus: Compound was measured for percentage reduction in dimaprit stimulated canine gastric acid secretion after po administration at 8 mg/kg dosage. Type of assay: functional, Canis lupus familiaris, Stomach. The procedure, abridged: as §2
Assay [14] has as its system Rattus norvegicus. The experiment in a line: Compound was measured for percentage inhibition of aspirin-induced ulcers at 20 mg/kg after po administration. Type of assay: functional. The essentials: as §4

A word on the inhibition in vivo: it is the percentage by which the read-out fell short of the control. Lower therefore signals a weak effect.

Regarding `CNC(=O)N(C)C1c2cc(C)ccc2Oc2ncccc21` (stereo unspecified), the Reduction in the assay with Canis familiaris [1] is recorded as less than 30%; in the assay with Rattus norvegicus [2], 71%; with Canis familiaris [3], 62%.

As for `CNC(=O)N(C)C1c2cc(OC)ccc2Oc2ncccc21` (stereo unspecified), the Reduction in the assay with Canis familiaris [1] is less than 30%; in the assay on Rattus norvegicus [2], 59%; in the assay with Canis familiaris [3], 51%.

`CNC(=O)N(C)C1c2cccnc2Oc2c(Cl)cccc21` (stereo unspecified): the Reduction in the assay with Rattus norvegicus [2] is reported as 60%; with Canis familiaris [3] it was less than 30%.

As to `CN(C(=O)N1CCCCC1)C1c2ccccc2Oc2ncccc21` (stereo unspecified), the Reduction is listed as 72% in the assay on Rattus norvegicus [2] and 31% in the assay on Canis familiaris [3].

As for `CNC(=O)N(C)C1c2cccnc2Oc2c(F)cccc21` (stereo unspecified), the values for the Reduction in the assay with Rattus norvegicus [2] and in the assay on Canis familiaris [3] were 35% and less than 30%, respectively.

For `CNC(=O)N(C)C1c2ccccc2Oc2ncccc21` (stereo unspecified), the Reduction in the assay with Canis familiaris [1] was less than 30%; with Canis familiaris [4], 58%; with Canis familiaris [5], 69%; with Canis familiaris [7] it was 79%; with Canis familiaris [3] it was 84%; with Canis familiaris [8], less than 30%. For the same compound, the Reduction with Canis familiaris [9] is less than 30%. Also, the inhibition in vivo at 3 mg/kg with Rattus norvegicus [6] came to 51%. In the assay with Rattus norvegicus [10], this compound returned an inhibition in vivo at 10 mg/kg of 89%. In addition, the inhibition in vivo at 30 mg/kg in the assay with Rattus norvegicus [11] is 100%.

`CNC(=O)N(C)C1c2ccc(OC)cc2Oc2ncccc21` (stereo unspecified): the Reduction is less than 30% with Canis familiaris [1], 60% in the assay with Rattus norvegicus [2] and 54% in the assay with Canis familiaris [3].

For the compound `CNC(=O)N(C)C1c2cccnc2Oc2cccc(C(F)(F)F)c21` (stereo unspecified), the Reduction is listed as 71% in the assay on Rattus norvegicus [2] and less than 30% in the assay with Canis familiaris [3].

As to `CNC(=O)N(C)C1c2ccccc2Oc2cccnc21` (stereo unspecified), the Reduction in the assay with Canis familiaris [1] is given as 34%; in the assay on Rattus norvegicus [2] it was 37%; in the assay with Canis familiaris [3], 38%.

On to `CNC(=O)NC1c2ccccc2Oc2ncccc21` (stereo unspecified), for which the results for the Reduction in the assay on Rattus norvegicus [2] and in the assay with Canis familiaris [3] were 54% and 31%, respectively.

For `CNC(=O)N(C)C1c2ccccc2Sc2ncccc21` (stereo unspecified), the Reduction was less than 30% in the assay on Canis familiaris [1]; 96% in the assay on Rattus norvegicus [2]; 78% in the assay on Canis familiaris [4]; 78% in the assay with Canis familiaris [12]; 97% in the assay with Canis familiaris [7]; 80% in the assay with Canis familiaris [3]. The Reduction with Canis familiaris [8] is recorded as less than 30%; in the assay with Canis familiaris [13], less than 30%; in the assay with Canis familiaris [9] it was 62%. The same compound yielded an inhibition in vivo at 3 mg/kg with Rattus norvegicus [6] of 0%. Besides, the inhibition in vivo at 10 mg/kg in the assay with Rattus norvegicus [10] is 68%. The compound further showed an inhibition in vivo at 30 mg/kg in the assay on Rattus norvegicus [11] of 100%.

With `CNC(=O)N(C)C1c2cc(F)ccc2Oc2ncccc21` (stereo unspecified), the Reduction in the assay with Canis familiaris [1] is less than 30%; in the assay with Rattus norvegicus [2] it was 68%; with Canis familiaris [3], 63%.

`NC(=O)NC1c2ccccc2Oc2ncccc21` (stereo unspecified): the Reduction with Rattus norvegicus [2] worked out at 46%; in the assay on Canis familiaris [3], 36%.

As to `CN(C(N)=O)C1c2ccccc2Oc2ncccc21` (stereo unspecified), the Reduction is listed as 70% in the assay with Rattus norvegicus [2] and 30% with Canis familiaris [3].

As to `CN(C(=O)NC(C)(C)C)C1c2ccccc2Oc2ncccc21` (stereo unspecified), the Reduction was less than 30% with Canis familiaris [1], 82% in the assay with Rattus norvegicus [2] and 35% with Canis familiaris [3].

For the compound `CN1CCN(C(=O)N(C)C2c3ccccc3Oc3ncccc32)CC1` (stereo unspecified), the Reduction with Canis familiaris [1] is given as less than 30%; in the assay with Rattus norvegicus [2], 94%; in the assay on Canis familiaris [3], less than 30%.

On to `CN(C)C(=O)N(C)C1c2ccccc2Oc2ncccc21` (stereo unspecified), for which the Reduction in the assay on Rattus norvegicus [2] is reported as 96%; with Canis familiaris [3], less than 30%. In the assay with Rattus norvegicus [14], this compound returned an inhibition in vivo at 20 mg/kg of 100%.

Turning to `CN(C(=O)N1CCOCC1)C1c2ccccc2Oc2ncccc21` (stereo unspecified), the Reduction is recorded as less than 30% in the assay with Canis familiaris [1], 95% with Rattus norvegicus [2] and 64% with Canis familiaris [3].

As to `CNC(=O)N(C)C1c2ccc(C(F)(F)F)cc2Oc2ncccc21` (stereo unspecified), the Reduction in the assay with Rattus norvegicus [2] is given as 46%; in the assay on Canis familiaris [3], less than 30%.

For `CN(C)C(=O)NC1c2ccccc2Oc2ncccc21` (stereo unspecified), the figures for the Reduction with Canis familiaris [1], with Rattus norvegicus [2] and in the assay with Canis familiaris [3] were less than 30%, 95% and 35%, respectively. The compound also displayed an inhibition in vivo at 30 mg/kg in the assay with Rattus norvegicus [11] of 74%.

Regarding `CNC(=O)N(C)C1c2ccccc2Oc2ccncc21` (stereo unspecified), the Reduction was 77% in the assay on Rattus norvegicus [2] and less than 30% in the assay with Canis familiaris [3].

For the compound `CN/C(=N\CCSCc1nc[nH]c1C)NC#N` [CIMETIDINE], the Reduction with Canis familiaris [1] is given as 86%; with Rattus norvegicus [2], 74%; with Canis familiaris [3], 84%. For the same compound, 10 mg/kg produced 67% inhibition in vivo in the assay with Rattus norvegicus [10].

As to `CNC(=O)N(C)C1c2cc(C(=O)OC)ccc2Oc2ncccc21` (stereo unspecified), the Reduction in the assay on Rattus norvegicus [2] and with Canis familiaris [3] was less than 30% each time.

On to `CNC(=O)N(C)C1c2cc(CO)ccc2Oc2ncccc21` (stereo unspecified), for which the Reduction in the assay with Rattus norvegicus [2] and with Canis familiaris [3] was less than 30% each time.

Consider `CNC(=O)N(C)C1c2ccc(C)cc2Oc2ncccc21` (stereo unspecified), for which the Reduction was less than 30% in the assay with Canis familiaris [1], 81% in the assay on Rattus norvegicus [2] and 75% with Canis familiaris [3].

With `CNC(=O)N(C)C1c2ccccc2S(=O)(=O)c2ncccc21` (stereo unspecified), the Reduction with Rattus norvegicus [2] and with Canis familiaris [3] was less than 30% throughout.

For the compound `CNC(=O)N(C)C1c2cc([N+](=O)[O-])ccc2Oc2ncccc21` (stereo unspecified), the Reduction is recorded as 71% in the assay with Rattus norvegicus [2] and less than 30% with Canis familiaris [3].

Regarding `CN(C(=O)Nc1ccccc1)C1c2ccccc2Oc2ncccc21` (stereo unspecified), the values for the Reduction in the assay with Canis familiaris [1], in the assay on Rattus norvegicus [2] and in the assay with Canis familiaris [3] were less than 30%, 45% and 55%, respectively.

For the compound `CNC(=O)N(C)C1c2cc(Cl)c(C)cc2Oc2ncccc21` (stereo unspecified), the values for the Reduction with Rattus norvegicus [2] and in the assay with Canis familiaris [3] were 65% and less than 30%, respectively.
